PubChem BioAssay
Activity calls are given as the source filed them.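 How the source made its calls, unless noted: active means NADPH fluorescence slope more negative than the mean of all samples by about 3 SD, 99.7% confidence; inactive means the rest.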

Columns and labels:
[1] = inhibitors of TNFa-induced NFkB p65 translocation, primary screen, imaging, HUVEC, MLSMR starter and 10KST1 sets (AID 438;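 active means inhibition above 20% together with a positive visual image hit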;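 further: compound added about 3h40 before a 20 min TNFalpha stimulation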;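 on inhibition: signal is the nuclear over cytoplasmic p65 intensity ratio per well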); conditions: HUVEC TNFa-induced p65 nuclear translocation; cell count: measured here: nuclei count (cytotoxicity indicator), at 2.08 µM; inhibition: at 2 µM, stronger effect = higher value, 0% TNFa-plus-vehicle, 100% no-TNFa wells
[2] = inhibitors of E-selectin induction by TNFa, primary screen, imaging, HUVEC, immunofluorescence, MLSMR starter and 10KST1 sets (AID 487;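 active means visually confirmed hit in the image check and inhibition above 20%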;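 on inhibition: signal is fraction of cell area covered by stained E-selectin grains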;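 on nuclei count: 100% = median nuclei count of all wells on the same plate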); conditions: HUVEC TNFalpha-induced E-selectin immunofluorescence imaging, at 2 µM; inhibition: stronger effect = higher value; nuclei count: measured here: cell number, toxicity
[3] = DUSP6 inhibitors restoring Erk phosphorylation by chemical complementation, primary imaging in DUSP6-transfected HeLa (AID 609;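 active means compounds giving at least 50% inhibition in the cell-based MKP-3 phosphatase rescue imaging test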;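 on inhibition: phospho-Erk level distribution per well compared with pooled transfected vehicle control wells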); conditions: HeLa MKP-3 transfected, phospho-Erk imaging KS statistic, at 10 µM, cells stimulated with TPA for 15 min
[4] = target: Dual specificity protein phosphatase 6 (Homo sapiens) (UniProt Q16828); assay: as above; conditions: HeLa MKP-3 transfected, phospho-Erk imaging KS statistic; at 10 µM; stronger effect = higher value; cells stimulated with TPA for 15 min
[5] = target: Voltage-gated potassium channel subunit beta-2 (Rattus norvegicus) (UniProt P62483); assay: KvBeta enzyme negative modulators, primary screen, biochemical, NADPH fluorescence (AID 622;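 active means fluorescence slope higher than the sample average by over 3 SD, cut at about -0.22 in these data, passing the limit was not always enough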;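 further: slope of raw intensity against log time taken from 70 to 1610 s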); conditions: recombinant KvBeta, 4-cyanobenzaldehyde reduction, at 10 µM, stronger effect = higher value
[6] = target: Voltage-gated potassium channel subunit beta-2 (Rattus norvegicus) (UniProt P62483); assay: KvBeta positive modulators, primary screen, biochemical, NADPH fluorescence (AID 623); conditions: Recombinant KvBeta, NADPH fluorescence decrease slope, 10 min; at 10 µM; stronger effect = lower value;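 further: fluorescence intensity change per second fitted from 20 to 320 s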
[7] = target: Alpha-2C adrenergic receptor (Homo sapiens) (UniProt P18825); assay: modulators of alpha2C/GIRK thallium flux, primary screen, cell-based, HEK293 alpha2C/GIRK1/2 (AID 624;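 active means fluorescence slope after compound addition differing from the mean of all screened samples at 99.7% confidence, in either direction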;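 further: slope of fluorescence ratio to pre-addition baseline per second over 15 to 24 s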); conditions: thallium flux BTC fluorescence, at 10 µM, actives lie on both sides
[8] = inhibitors of larval lipid processing in zebrafish, primary screen, whole organism, PED6 fluorescence, gall bladder and intestine (AID 686;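 active means a full or partial loss of lipid-probe fluorescence in the fish gall bladder, intestine or both, judged by eye; inactive means no fluorescence loss, or compound toxic to the fish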;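 further: larvae 5 to 7 days old with five fish per well; signal comes from phospholipase A2 cleavage of quenched PED6 carried via bile; overnight exposure to compound and PED6 before scoring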); conditions: Zebrafish larvae PED6 lipid processing, fluorescence scoring; screened at 20 µM (by protocol)
Summary of the method: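 Also added: quenched phospholipase substrate PED6, 100 nM final, ingested by larvae; System: zebrafish larvae, 5-7 d; Quantity: 5 larvae per well; Compound: 20 µM single dose; Schedule: overnight compound and PED6 incubation; Read-out: visual per-well fluorescence inhibition score; Measured by: By-eye fluorescence microscopy; Medium: E3.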

[9] = inhibitors of Chlamydomonas gravitaxis, primary screen, whole organism, Chlamydomonas reinhardtii, WT vs cilia-less mutant, absorbance, 96-well (AID 463189;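 active means inhibition at or above 50% relative to wild type and mutant plate controls; inactive means inhibition below 50%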;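 further: 0% = wild type cc124 cells in DMSO and 100% = ciliumless bld1 mutant cells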); conditions: OD600 absorbance, 2 days, at 10 µM, stronger effect = higher value
[10] = measured here: cell density z-score
[11] = measured here: nuclear c-Myc green intensity z-score
[12] = measured here: nuclear pErk red intensity z-score, stronger effect = higher value

Dual specificity protein phosphatase 6 (Homo sapiens), sequence (Q16828 whole entry, looked up): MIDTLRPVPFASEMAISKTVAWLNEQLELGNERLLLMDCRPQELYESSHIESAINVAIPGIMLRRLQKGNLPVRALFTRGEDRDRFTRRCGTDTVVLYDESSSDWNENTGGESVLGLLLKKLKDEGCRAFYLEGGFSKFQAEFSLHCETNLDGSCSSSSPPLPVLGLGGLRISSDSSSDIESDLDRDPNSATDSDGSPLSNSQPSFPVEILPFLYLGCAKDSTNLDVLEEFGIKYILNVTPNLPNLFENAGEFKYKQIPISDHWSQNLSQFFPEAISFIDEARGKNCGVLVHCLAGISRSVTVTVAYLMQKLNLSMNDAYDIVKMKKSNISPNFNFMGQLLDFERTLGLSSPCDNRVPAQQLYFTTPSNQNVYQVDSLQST
Alpha-2C adrenergic receptor (Homo sapiens), sequence (P18825 whole entry, looked up): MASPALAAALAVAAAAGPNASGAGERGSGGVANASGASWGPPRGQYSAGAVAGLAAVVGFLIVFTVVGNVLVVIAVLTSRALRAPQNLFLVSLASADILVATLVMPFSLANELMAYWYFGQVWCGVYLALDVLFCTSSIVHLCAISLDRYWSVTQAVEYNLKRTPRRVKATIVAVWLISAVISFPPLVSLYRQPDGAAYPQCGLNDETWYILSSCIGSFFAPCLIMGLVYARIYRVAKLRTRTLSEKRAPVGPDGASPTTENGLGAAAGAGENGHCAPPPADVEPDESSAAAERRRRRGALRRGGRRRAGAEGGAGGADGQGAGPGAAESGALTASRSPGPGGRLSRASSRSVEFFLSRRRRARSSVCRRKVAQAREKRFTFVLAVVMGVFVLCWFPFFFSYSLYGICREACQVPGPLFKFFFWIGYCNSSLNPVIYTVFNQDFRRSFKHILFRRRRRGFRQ
Voltage-gated potassium channel subunit beta-2 (Rattus norvegicus), sequence (P62483 whole entry, looked up): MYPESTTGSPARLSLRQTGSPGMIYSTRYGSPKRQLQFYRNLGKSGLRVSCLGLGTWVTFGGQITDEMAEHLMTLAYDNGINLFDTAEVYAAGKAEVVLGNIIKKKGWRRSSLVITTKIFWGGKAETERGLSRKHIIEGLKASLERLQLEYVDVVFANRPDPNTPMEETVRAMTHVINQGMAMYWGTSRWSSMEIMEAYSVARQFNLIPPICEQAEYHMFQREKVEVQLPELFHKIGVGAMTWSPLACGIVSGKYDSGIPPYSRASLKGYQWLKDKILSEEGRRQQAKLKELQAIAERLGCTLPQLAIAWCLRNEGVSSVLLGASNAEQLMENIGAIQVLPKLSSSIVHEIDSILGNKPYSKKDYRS

Structure (SMILES) | cell count [1] | inhibition [1] | inhibition [2] | nuclei count [2] | z-score [3, 10] | z-score [3, 11] | z-score [3, 12] | inhibition [4] | fluorescence slope [5] | NADPH fluorescence slope [6] | slope [7] | outcome [8] | inhibition [9]
CC(=O)N1CC=C2C(C#N)=C(N)C(C#N)(C#N)[C@H](c3ccoc3)[C@H]2C1 | 364 | -12.2% (inactive) | -63% (inactive) | 90.4% | 0.865 | 0.398 | -2.11 | -4.7% (inactive) | -0.371 (inactive) | 7.7e-06 (inactive) | 0.00495 (inactive) | inactive | -0.734% (inactive)
CC1(C)CC(=O)C(C=NCC(O)c2ccccc2)=C(O)C1 (stereo unspecified) | 461 | -12.7% (inactive) | -181% (inactive) | 204% | -1.15 | 1.23 | 0.572 | 4.37% (inactive) | -0.354 (inactive) | -1.9e-05 (inactive) | 0.00522 (inactive) | inactive | 14.3% (inactive)
CCOc1ccc(Cn2c(O)cc(=O)[nH]c2=O)cc1 | 530 | 1.9% (inactive) | -97.4% (inactive) | 190% | 0.509 | 0.944 | -0.603 | 14% (inactive) | -0.322 (inactive) | 9.9e-06 (inactive) | 0.00555 (inactive) | inactive | -15% (inactive)
Cn1c(O)c(C=Nc2ccc(Cc3ccncc3)cc2)c(=O)n(C)c1=O | 642 | 6.6% (inactive) | -91% (inactive) | 136% | -1.1 | -0.451 | 0.687 | 4.25% (inactive) | -0.486 (inactive) | -9.5e-05 (inactive) | 0.00577 (inactive) | inactive | -1.46% (inactive)
COc1ccc2oc(=O)c(-c3nc(C)cs3)cc2c1 | 523 | -9.3% (inactive) | -79.5% (inactive) | 135% | -0.969 | 0.963 | 1.41 | -2.07% (inactive) | -0.302 (inactive) | -3.5e-05 (inactive) | 0.00534 (inactive) | inactive | 26.4% (inactive)
CCOC(=O)CSc1nc(C)c(C(C)=O)cc1C#N | 623 | -18.6% (inactive) | -0.7% (inactive) | 147% | -0.31 | -1.06 | -1.5 | -0.624% (inactive) | -0.403 (inactive) | -1.7e-05 (inactive) | 0.00581 (inactive) | inactive | 43.9% (inactive)
COc1ccccc1N(O)C1CC(=O)N(c2ccc(Br)cc2)C1=O (stereo unspecified) | 351 | 4% (inactive) | 46% (inactive) | 74.7% | -0.0216 | 1.1 | 0.319 | -2.59% (inactive) | -0.415 (inactive) | -4.4e-05 (inactive) | 0.00547 (inactive) | inactive | 37.8% (inactive)
Cc1c(NC(=O)C(CC(=O)O)NCc2ccco2)c(=O)n(-c2ccccc2)n1C (stereo unspecified) | 357 | -8% (inactive) | -112% (inactive) | 164% | -0.725 | 2.03 | 1.41 | -5.26% (inactive) | -0.44 (inactive) | -0.000144 (inactive) | 0.00721 (inactive) | inactive | -0.003% (inactive)
CCC1(C)Cc2c(sc3c2c(=O)n(C)c2nnc(SCc4ccccc4)n32)CO1 (stereo unspecified) | 584 | 1.3% (inactive) | -171% (inactive) | 156% | -0.0769 | -0.7 | -1.21 | 3.56% (inactive) | -0.286 (inactive) | -6.4e-06 (inactive) | 0.00603 (inactive) | inactive | 16.4% (inactive)
CSc1nc(Oc2ccc(=O)[nH]n2)nc(N(C)C)n1 | 619 | -0.7% (inactive) | -20.1% (inactive) | 148% | -0.384 | -0.165 | 1.66 | -2.69% (inactive) | -0.314 (inactive) | 2.2e-06 (inactive) | 0.00466 (inactive) | inactive | 9.17% (inactive)
CCOc1cccc(-c2nn3c(-c4ccco4)nnc3s2)c1 | 591 | -18.9% (inactive) | -310% (inactive) | 153% | -0.574 | -0.476 | -0.496 | -4.27% (inactive) | -0.409 (inactive) | -0.00014 (inactive) | 0.00461 (inactive) | inactive | 17.2% (inactive)
C=CCOC(=O)C(C#N)c1nc2ccccc2nc1N1CCN(c2ccccc2OCC)CC1 (stereo unspecified) | 543 | -30.2% (inactive) | -94.9% (inactive) | 165% | -0.552 | -0.297 | 0.325 | -11.5% (inactive) | -0.494 (inactive) | -3.6e-05 (inactive) | 0.00373 (inactive) | inactive | -7.78% (inactive)
Cc1nc2oc(C(=O)c3ccc(Br)cc3)c(N)c2c2c1COC(C)(C)C2 | 643 | -7.3% (inactive) | -142% (inactive) | 119% | 0.13 | -0.803 | -0.664 | 24.7% (inactive) | -0.532 (inactive) | -5.4e-05 (inactive) | 0.00462 (inactive) | inactive | 39.3% (inactive)
c1coc(CNc2ncnc3ccccc23)c1 | 553 | -2.6% (inactive) | 2.7% (inactive) | 155% | 0.847 | -1.11 | 1.51 | 14% (inactive) | -0.479 (inactive) | -0.000192 (inactive) | 0.00559 (inactive) | inactive; toxic | 12.9% (inactive)
COc1cc(-n2c3nc4ccccc4nc3c3c(=O)n(Cc4ccco4)cnc32)cc(OC)c1OC | 308 | -15.2% (inactive) | -111% (inactive) | 168% | -1.73 | 0.447 | 0.876 | -3.5% (inactive) | -0.417 (inactive) | -0.000139 (inactive) | 0.00442 (inactive) | inactive | 3.2% (inactive)
N#Cc1c(N)nc(SCC(=O)NCCc2ccccc2)c(C#N)c1-c1cccs1 | 441 | 3.4% (inactive) | 19.3% (inactive) | 62.6% | -1.05 | -0.516 | 1.34 | 7.83% (inactive) | -0.418 (inactive) | -1.6e-05 (inactive) | 0.00734 (inactive) | inactive | -7.92% (inactive)
COC(=O)CSc1nc(N)c2c3c(sc2n1)CCCC3 | 627 | -10.6% (inactive) | -9.7% (inactive) | 172% | -2.1 | 0.19 | 1.1 | 4.37% (inactive) | -0.355 (inactive) | -6.3e-05 (inactive) | 0.00567 (inactive) | inactive | -6.63% (inactive)
COc1ccc(OC)c(C2C(C(=O)c3ccco3)=C(O)C(=O)N2CCCN2CCOCC2)c1 (stereo unspecified) | 546 | -4.5% (inactive) | -85% (inactive) | 159% | -1.04 | 0.589 | -0.634 | -0.674% (inactive) | -0.495 (inactive) | -3.6e-05 (inactive) | 0.0072 (inactive) | inactive | 2.93% (inactive)
CCOC(=O)c1c(C)n(C)c2ccc(OC)c(NC(=O)CN3CCCCC3)c12 | 343 | -2.7% (inactive) | -15% (inactive) | 132% | -1.53 | -1.22 | 2.07 | -6.59% (inactive) | -0.46 (inactive) | -0.000136 (inactive) | 0.00641 (inactive) | inactive | -10.1% (inactive)
CC1(C)NC(=O)N(CC(O)Cn2nnc3ccccc32)C1=O (stereo unspecified) | 372 | 3.9% (inactive) | -188% (inactive) | 122% | 0.214 | 0.212 | 2.03 | -7.28% (inactive) | -0.357 (inactive) | 2.5e-05 (inactive) | 0.0051 (inactive) | inactive | 6.41% (inactive)
N#CC1=C(N)C(C#N)(C#N)[C@H](c2ccncc2)[C@H]2CN(C(=O)OCc3ccccc3)CC=C12 | 555 | -9.5% (inactive) | -136% (inactive) | 192% | -0.56 | -0.0237 | -0.0209 | 20.3% (inactive) | -0.271 (inactive) | -4.4e-06 (inactive) | 0.00576 (inactive) | inactive | 7.4% (inactive)
CCCCOc1ccc(CSC(CC(=O)O)C(=O)O)cc1 (stereo unspecified) | 336 | -16.7% (inactive) | -75.1% (inactive) | 114% | -0.61 | -0.895 | 0.193 | 3.5% (inactive) | -0.433 (inactive) | -0.000104 (inactive) | 0.00541 (inactive) | inactive | 1.39% (inactive)
CCCSC1=C(C#N)C(c2ccc(OC)cc2)C2=C(CC(C)(C)CC2=O)N1 (stereo unspecified) | 364 | -8.4% (inactive) | -74.2% (inactive) | 160% | 1.35 | -0.891 | 0.22 | -4.59% (inactive) | -0.439 (inactive) | -0.000144 (inactive) | 0.00555 (inactive) | inactive | 15.5% (inactive)
Cc1noc(NS(=O)(=O)c2ccc(NC(=O)COc3ccccc3)cc2)c1C | 641 | -10.1% (inactive) | 29.8% (inactive) | 182% | -0.876 | 0.527 | -0.0095 | -11.5% (inactive) | -0.376 (inactive) | -3.7e-05 (inactive) | 0.00522 (inactive) | inactive | 4.64% (inactive)
N#Cc1c(N)sc(=S)c2c1CCCCC2 | 560 | -3.2% (inactive) | -130% (inactive) | 180% | -0.472 | -0.421 | 0.0305 | -0.608% (inactive) | -0.339 (inactive) | 2.8e-06 (inactive) | 0.00229 (inactive) | inactive | 6.84% (inactive)
Cc1ccc2[nH]c3c(NCCN4CCOCC4)ncnc3c2c1 | 558 | -21.5% (inactive) | -90.3% (inactive) | 160% | -2.07 | -0.295 | -0.0856 | -6.06% (inactive) | -0.475 (inactive) | -5.9e-05 (inactive) | 0.00484 (inactive) | inactive | 2.83% (inactive)
COCCOCCOCCC(=O)NC1CC2CCC1(C)C2(C)C (stereo unspecified) | 580 | -10.5% (inactive) | 32.9% (inactive) | 158% | 0.451 | -0.414 | -0.476 | 6.51% (inactive) | -0.459 (inactive) | -1.1e-05 (inactive) | 0.00758 (inactive) | inactive | 13.6% (inactive)
